In assay [1] the test system is Kidney. As to the kind of experiment: Antioxidant activity assessed as inhibition of total reactive oxygen species generation in Wistar rat kidney by 2',7'-dichlorofluorescein based fluorescence spectroscopy. It counts as functional, tissue-based. Summed up: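 Rat kidney homogenate (postmicrosomal fraction) from freshly killed male Wistar rats, 150-200 g, mixed with samples in 10% EtOH (final 0.4%). DCHF-DA (12.5 mM, in EtOH, final 0.2%) added in 50 mM phosphate buffer pH 7.4 and incubated 37 °C for 30 min. DCF fluorescence read at ex 460/em 530 nm. Trolox positive control. IC50 reported as mean ± standard error, triplicate.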

Assay [2] can be described thus: Antioxidant activity assessed as inhibition of hydroxyl radical generation by fluorescence spectroscopy. It counts as functional. Summed up: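 Test samples in 10% EtOH (final 0.4%) added to 1 mM H2O2 plus 0.2 mM FeSO4 and incubated 37 °C for 5 min. Esterase-treated 2 µM DCHF-DA (in EtOH) then added and fluorescence followed for 30 min at ex 460/em 530 nm. Trolox positive control. IC50 reported as mean ± standard error of triplicate experiments.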

Assay [3] in a line: Antioxidant activity assessed as peroxynitrite scavenging activity by fluorescence spectroscopy. It counts as functional. The method in brief: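 Authentic peroxynitrite oxidation of dihydrorhodamine 123 (final 5 µM) in N2-purged buffer of 90 mM NaCl, 50 mM Na3PO4, 5 mM KCl and 100 µM DTPA, pH 7.4. Fluorescence read 5 min after treatment with and without ONOO- at ex 480/em 530 nm. Signal taken as final minus background. DL-penicillamine positive control. IC50 reported as mean ± standard error, n = 3.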

Usually IC50 stands for the point on the concentration scale where inhibition reaches its midpoint. `O=C(Cc1ccc(O)c(O)c1)O[C@H]1[C@H](OCCc2cc(O)c(O)cc2O)O[C@H](CO)[C@@H](O)[C@@H]1O`: the IC50 amounted to 45.4 µM in assay [1], 4.21 µM in assay [2] and 1.54 µM in assay [3].

As to `O=c1c(O[C@@H]2O[C@H](CO)[C@@H](O)[C@H](O)[C@H]2O[C@@H]2OC[C@@H](O)[C@H](O)[C@H]2O)c(-c2ccc(O[C@@H]3O[C@H](CO)[C@@H](O)[C@H](O)[C@H]3O)cc2)oc2cc(O)cc(O)c12`, the figures for the IC50 in assay [1], in assay [2] and in assay [3] were 82.2 µM, 5.28 µM and 13.5 µM, respectively.

On to `CC(C)(S)C(N)C(=O)O` (racemic) [DL-PENICILLAMINE], for which the IC50 in assay [3] turned out to be 1.05 µM.

Regarding `O=c1c(O)c(-c2ccc(O)c(O)c2)oc2cc(O)cc(O)c12` [QUERCETIN], the IC50 in assay [1] amounted to 29.1 µM; in assay [2], 2.39 µM; in assay [3], 1.38 µM.

For the compound `O=C(Cc1ccc(O)c(O)c1)O[C@H]1[C@H](OCCc2ccc(O)c(O)c2)O[C@H](CO)[C@@H](O)[C@@H]1O` [TERNSTROSIDE A], the values for the IC50 in assay [1], in assay [2] and in assay [3] were 39.3 µM, 3.41 µM and 1.69 µM, respectively.

Turning to `O=C(Cc1ccc(O)cc1)O[C@H]1[C@H](OCCc2ccc(O)c(O)c2)O[C@H](CO)[C@@H](O)[C@@H]1O` [TERNSTROSIDE B], the IC50 in assay [1] was found to be 62.5 µM; in assay [2], 4.66 µM; in assay [3], 2.36 µM.

As to `O=C(Cc1ccc(O)c(O)c1)O[C@@H]1[C@@H](O)[C@H](OCCc2ccc(O)c(O)c2)O[C@H](CO)[C@H]1O` [TERNSTROSIDE C], the half-maximal inhibitory concentration (IC50) worked out at 33.3 µM in assay [1], 3.26 µM in assay [2] and 1.14 µM in assay [3].

Consider `O=C(Cc1ccc(O)c(O)c1)OC[C@H]1O[C@@H](OCCc2ccc(O)c(O)c2)[C@H](O)[C@@H](O)[C@@H]1O` [TERNSTROSIDE D], for which the results for the half-inhibitory concentration (IC50) in assay [1], in assay [2] and in assay [3] were 66.9 µM, 6.5 µM and 3.85 µM, respectively.

`O=C(Cc1ccc(O)c(O)c1)O[C@H]1[C@H](OCCc2ccc(O)cc2)O[C@H](CO)[C@@H](O)[C@@H]1O` [TERNSTROSIDE E]: the IC50 worked out at 55 µM in assay [1], 4.72 µM in assay [2] and 2.56 µM in assay [3].

Regarding `Cc1c(C)c2c(c(C)c1O)CCC(C)(C(=O)O)O2` (configuration not stated) [TROLOX], the figures for the 50% inhibitory concentration (IC50) in assay [1] and in assay [2] were 29.5 µM and 2.83 µM, respectively.

The record behind these values is ChEMBL document CHEMBL1158072, “Antioxidative phenolics from the fresh leaves of Ternstroemia japonica” (J Nat Prod, 2006).
